Data as given in ChEMBL document CHEMBL1130251, “Enzymatic properties of the unnatural beta-L-enantiomers of 2',3'-dideoxyadenosine and 2',3'-didehydro-2',3'-dideoxyadenosine” (J Med Chem, 1997).

How the values were obtained:
[1] = molecular target: T1, Adenosine deaminase (Bos taurus) (UniProt P56658); test: Inhibitory activity against bovine adenosine deaminase; very weak substrate or inhibitor
T1 sequence (whole entry): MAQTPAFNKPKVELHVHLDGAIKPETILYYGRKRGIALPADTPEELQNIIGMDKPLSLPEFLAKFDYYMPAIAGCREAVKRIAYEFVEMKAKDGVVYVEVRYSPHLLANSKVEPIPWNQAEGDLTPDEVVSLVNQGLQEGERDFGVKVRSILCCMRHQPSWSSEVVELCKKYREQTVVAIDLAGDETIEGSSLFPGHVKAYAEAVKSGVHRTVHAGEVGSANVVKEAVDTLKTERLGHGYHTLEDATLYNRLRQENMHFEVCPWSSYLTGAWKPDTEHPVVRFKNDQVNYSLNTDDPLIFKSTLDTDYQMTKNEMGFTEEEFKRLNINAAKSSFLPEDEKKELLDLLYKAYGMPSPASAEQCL
In short: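 Adenosine deaminase (calf intestinal mucosa, type VIII) at 37 °C in 50 mM phosphate pH 7.5. Substrate tests used 20–80 μM nucleoside and 0.01–1 unit enzyme, with HPLC product analysis. Inhibition was read by UV spectrometry with adenosine 20–100 μM. Ki was taken from Lineweaver–Burk plots assuming competitive inhibition.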

[2] = Inhibitory activity against purine nucleoside phosphorylases from human blood and calf spleen; NS, NI/Ino=nonsubstrate, noninhibitor/inhibitor; assay type: tissue-based
In short: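 Purine nucleoside phosphorylase from calf spleen (0.18 unit·mL⁻¹) or human blood (9 units·mL⁻¹) at 37 °C in 50 mM phosphate pH 7.5. Substrate tests used 50 μM nucleoside. Inhibition used 40 μM inosine with 100 μM test compound. Reaction media were analysed by C-18 HPLC.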

[3] = system: Nc1ncnc2c1ncn2[C@H]1C=C[C@@H](CO)O1; test: Inhibitory activity against human deoxycytidine kinase
In short: (§1)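 Recombinant human deoxycytidine kinase (expressed in E. coli, purified) at 37 °C. Monophosphate formation measured by C-18 HPLC. Km and Vm from Lineweaver–Burk plots.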

[4] = system: Nc1ncnc2c1ncn2[C@H]1CC[C@@H](CO)O1; test: Inhibitory activity against Cytidine Kinase; in short: as §1

Chain of Deoxycytidine kinase (Homo sapiens), P27707 (P27707 whole entry): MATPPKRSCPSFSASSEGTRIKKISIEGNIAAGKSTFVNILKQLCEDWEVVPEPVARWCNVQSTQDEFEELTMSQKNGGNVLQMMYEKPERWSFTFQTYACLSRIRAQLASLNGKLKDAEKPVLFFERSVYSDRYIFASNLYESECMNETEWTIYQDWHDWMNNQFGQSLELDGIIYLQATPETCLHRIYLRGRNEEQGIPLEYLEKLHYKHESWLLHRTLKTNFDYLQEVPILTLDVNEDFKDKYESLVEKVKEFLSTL

**Q.** With `Nc1ncnc2c1ncn2[C@H]1C=C[C@@H](CO)O1` as the molecule, how does the inhibition [1] read?
**A.** very weak substrate or inhibitor

**Q.** And the Km [2]?
**A.** NS, NI/Ino

**Q.** With “Deoxycytidine kinase (Homo sapiens), P27707” as the molecule, how does the Km [3] read?
**A.** 620 µM

**Q.** What about the Km [4] of the same molecule?
**A.** 220 µM

**Q.** For `Nc1ncnc2c1ncn2[C@H]1CC[C@@H](CO)O1`, which Km [2] is on record?
**A.** NS, NI/Ino
